According to ChEMBL document CHEMBL1155459, “On-bead screening of a combinatorial fumaric acid derived peptide library yields antiplasmodial cysteine protease inhibitors with unusual peptide sequences” (J Med Chem, 2009):
Square brackets hold non-standard residues; d marks the D form. Peptide text beside a SMILES is read from it. * marks the point of attachment. Fumaroyl(GlyGlyPheOH) = O=C(/C=C/C(=O)*)NCC(=O)NCC(=O)N[C@@H](Cc1ccccc1)C(=O)O; Chg = N[C@H](C(=O)O)C1CCCCC1; Dap = NC[C@H](N)C(=O)O

Tests used:
[1] = target: Rhodesain (Trypanosoma brucei rhodesiense) (UniProt Q95PM0); experiment: Inhibition of Trypanosoma brucei rhodesiense rhodesain after 12 hrs by fluorescence spectroscopy-based on-bead assay; design: concentration or dose not given beside the values; conditions: concentration not given here
Chain of Rhodesain (Trypanosoma brucei rhodesiense) (Q95PM0 1-450): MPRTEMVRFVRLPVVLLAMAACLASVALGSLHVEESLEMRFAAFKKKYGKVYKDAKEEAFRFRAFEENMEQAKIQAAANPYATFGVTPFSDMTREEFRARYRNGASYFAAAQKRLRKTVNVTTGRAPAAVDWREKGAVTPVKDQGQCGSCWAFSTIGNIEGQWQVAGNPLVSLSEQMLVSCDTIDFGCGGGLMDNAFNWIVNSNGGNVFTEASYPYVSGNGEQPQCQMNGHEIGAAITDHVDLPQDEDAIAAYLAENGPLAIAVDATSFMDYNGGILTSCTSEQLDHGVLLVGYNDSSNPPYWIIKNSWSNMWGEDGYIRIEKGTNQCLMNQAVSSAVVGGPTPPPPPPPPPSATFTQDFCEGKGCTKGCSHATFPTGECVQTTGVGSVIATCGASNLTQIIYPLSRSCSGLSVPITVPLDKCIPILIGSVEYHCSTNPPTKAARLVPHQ
Outline: (§1)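 Library members on resin (PEGA, theoretical loading 0.40 mmol/g; added as DMSO suspension, 0.64 mM final inhibitor) preincubated with enzyme 12 h, then Cbz-Phe-Arg-AMC 40 μM added; AMC release followed by fluorescence (ex 380/em 460 nm). Kinetics compared with inhibitor-free amino-PEGA resin.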

[2] = Inhibition of Plasmodium falciparum falcipain-2 after 12 hrs by fluorescence spectroscopy-based on-bead assay; design: concentration or dose not given beside the values; conditions: concentration not given here; outline: as §1

Compound	inhibition [1] [%]	inhibition [2] [%]
CC(C)[C@H](NC(=O)[C@H](C)NC(=O)[C@H](Cc1ccccc1)NC(=O)[C@H](Cc1ccccc1)NC(=O)/C=C/C(=O)NCC(=O)NCC(=O)N[C@@H](Cc1ccccc1)C(=O)O)C(N)=O (HELM PEPTIDE1{[O=C(/C=C/C(=O)[*:2])NCC(=O)NCC(=O)N[C@@H](Cc1ccccc1)C(=O)O].F.F.A.V.[am]}$$$$V2.0)	47	43
CC(C)C[C@H](NC(=O)[C@H](Cc1ccccc1)NC(=O)/C=C/C(=O)NCC(=O)NCC(=O)N[C@@H](Cc1ccccc1)C(=O)O)C(=O)N[C@@H](C)C(=O)N[C@H](C(N)=O)C(C)C (HELM PEPTIDE1{[O=C(/C=C/C(=O)[*:2])NCC(=O)NCC(=O)N[C@@H](Cc1ccccc1)C(=O)O].F.L.A.V.[am]}$$$$V2.0)	71	45
CC[C@H](C)[C@H](NC(=O)[C@H](Cc1ccccc1)NC(=O)/C=C/C(=O)N[C@@H](C)C(=O)NCC(=O)N[C@@H](Cc1ccccc1)C(=O)O)C(=O)N[C@H](C(=O)N[C@H](C(N)=O)C(C)C)C(C)C (HELM PEPTIDE1{[C[C@H](NC(=O)/C=C/C(=O)[*:2])C(=O)NCC(=O)N[C@@H](Cc1ccccc1)C(=O)O].F.I.V.V.[am]}$$$$V2.0)	43	45
CC[C@H](C)[C@H](NC(=O)[C@H](CNC(C)=O)NC(=O)/C=C/C(=O)NCC(=O)NCC(=O)N[C@@H](Cc1ccccc1)C(=O)O)C(=O)N[C@@H](C)C(=O)N[C@H](C(N)=O)C(C)C (HELM PEPTIDE1{[O=C(/C=C/C(=O)[*:2])NCC(=O)NCC(=O)N[C@@H](Cc1ccccc1)C(=O)O].[O=C([C@H](CN[*:3])N[*:1])[*:2]].I.A.V.[am]}|PEPTIDE2{[ac]}$PEPTIDE1,PEPTIDE2,2:R3-1:R2$$$V2.0)	29	29
CC(C)[C@H](NC(=O)[C@@H](NC(=O)[C@@H](NC(=O)[C@H](C)NC(=O)/C=C/C(=O)N[C@@H](C)C(=O)NCC(=O)N[C@@H](Cc1ccccc1)C(=O)O)c1ccccc1)C(C)C)C(N)=O (HELM PEPTIDE1{[C[C@H](NC(=O)/C=C/C(=O)[*:2])C(=O)NCC(=O)N[C@@H](Cc1ccccc1)C(=O)O].A.[Phg].V.V.[am]}$$$$V2.0)	50	38
CC(C)C[C@H](NC(=O)[C@@H](NC(=O)[C@H](CCC(N)=O)NC(=O)/C=C/C(=O)NCC(=O)NCC(=O)N[C@@H](Cc1ccccc1)C(=O)O)C1CCCCC1)C(=O)N[C@H](C(N)=O)C(C)C (HELM PEPTIDE1{[O=C(/C=C/C(=O)[*:2])NCC(=O)NCC(=O)N[C@@H](Cc1ccccc1)C(=O)O].Q.[O=C([C@@H](N[*:1])C1CCCCC1)[*:2]].L.V.[am]}$$$$V2.0)	71	45
CC(C)[C@H](NC(=O)[C@H](C)NC(=O)[C@@H](NC(=O)[C@H](Cc1ccccc1)NC(=O)/C=C/C(=O)NCC(=O)NCC(=O)N[C@@H](Cc1ccccc1)C(=O)O)c1ccccc1)C(N)=O (HELM PEPTIDE1{[O=C(/C=C/C(=O)[*:2])NCC(=O)NCC(=O)N[C@@H](Cc1ccccc1)C(=O)O].F.[Phg].A.V.[am]}$$$$V2.0)	51	62
CC(C)C[C@H](NC(=O)[C@H](Cc1ccccc1)NC(=O)/C=C/C(=O)N[C@@H](C)C(=O)NCC(=O)N[C@@H](Cc1ccccc1)C(=O)O)C(=O)N[C@@H](C)C(=O)N[C@H](C(N)=O)C(C)C (HELM PEPTIDE1{[C[C@H](NC(=O)/C=C/C(=O)[*:2])C(=O)NCC(=O)N[C@@H](Cc1ccccc1)C(=O)O].F.L.A.V.[am]}$$$$V2.0)	49	45
CC(C)C[C@H](NC(=O)[C@H](Cc1ccccc1)NC(=O)/C=C/C(=O)N[C@@H](C)C(=O)NCC(=O)N[C@@H](Cc1ccccc1)C(=O)O)C(=O)N[C@@H](CC(C)C)C(=O)N[C@H](C(N)=O)C(C)C (HELM PEPTIDE1{[C[C@H](NC(=O)/C=C/C(=O)[*:2])C(=O)NCC(=O)N[C@@H](Cc1ccccc1)C(=O)O].F.L.L.V.[am]}$$$$V2.0)	69	62
CC(=O)NC[C@H](NC(=O)/C=C/C(=O)NCC(=O)NCC(=O)N[C@@H](Cc1ccccc1)C(=O)O)C(=O)N[C@H](C(=O)N[C@@H](CC(C)C)C(=O)N[C@H](C(N)=O)C(C)C)C1CCCCC1 ({Fumaroyl(GlyGlyPheOH)}-[Dap](Ac)[Chg]LV-NH2)	75	26
CC(C)[C@H](NC(=O)[C@H](C)NC(=O)[C@@H](NC(=O)[C@H](C)NC(=O)/C=C/C(=O)N[C@@H](C)C(=O)NCC(=O)N[C@@H](Cc1ccccc1)C(=O)O)c1ccccc1)C(N)=O (HELM PEPTIDE1{[C[C@H](NC(=O)/C=C/C(=O)[*:2])C(=O)NCC(=O)N[C@@H](Cc1ccccc1)C(=O)O].A.[Phg].A.V.[am]}$$$$V2.0)	25	57
CC(C)C[C@H](NC(=O)[C@H](CC(N)=O)NC(=O)/C=C/C(=O)N[C@@H](C)C(=O)NCC(=O)N[C@@H](Cc1ccccc1)C(=O)O)C(=O)N[C@@H](C)C(=O)N[C@H](C(N)=O)C(C)C (HELM PEPTIDE1{[C[C@H](NC(=O)/C=C/C(=O)[*:2])C(=O)NCC(=O)N[C@@H](Cc1ccccc1)C(=O)O].N.L.A.V.[am]}$$$$V2.0)	42	33
CC(C)[C@H](NC(=O)[C@H](C)NC(=O)[C@H](Cc1ccccc1)NC(=O)[C@H](CCC(N)=O)NC(=O)/C=C/C(=O)N[C@@H](C)C(=O)NCC(=O)N[C@@H](Cc1ccccc1)C(=O)O)C(N)=O (HELM PEPTIDE1{[C[C@H](NC(=O)/C=C/C(=O)[*:2])C(=O)NCC(=O)N[C@@H](Cc1ccccc1)C(=O)O].Q.F.A.V.[am]}$$$$V2.0)	30	25
CC[C@H](C)[C@H](NC(=O)[C@H](CCC(N)=O)NC(=O)/C=C/C(=O)NCC(=O)NCC(=O)N[C@@H](Cc1ccccc1)C(=O)O)C(=O)N[C@H](C(=O)N[C@H](C(N)=O)C(C)C)C(C)C (HELM PEPTIDE1{[O=C(/C=C/C(=O)[*:2])NCC(=O)NCC(=O)N[C@@H](Cc1ccccc1)C(=O)O].Q.I.V.V.[am]}$$$$V2.0)	37	30
CC(C)C[C@H](NC(=O)[C@@H](NC(=O)[C@H](C)NC(=O)/C=C/C(=O)N[C@@H](C)C(=O)NCC(=O)N[C@@H](Cc1ccccc1)C(=O)O)C1CCCCC1)C(=O)N[C@H](C(N)=O)C(C)C (HELM PEPTIDE1{[C[C@H](NC(=O)/C=C/C(=O)[*:2])C(=O)NCC(=O)N[C@@H](Cc1ccccc1)C(=O)O].A.[O=C([C@@H](N[*:1])C1CCCCC1)[*:2]].L.V.[am]}$$$$V2.0)	59	43
CC(C)[C@H](NC(=O)[C@H](C)NC(=O)[C@@H](NC(=O)[C@H](CCC(N)=O)NC(=O)/C=C/C(=O)N[C@@H](C)C(=O)NCC(=O)N[C@@H](Cc1ccccc1)C(=O)O)c1ccccc1)C(N)=O (HELM PEPTIDE1{[C[C@H](NC(=O)/C=C/C(=O)[*:2])C(=O)NCC(=O)N[C@@H](Cc1ccccc1)C(=O)O].Q.[Phg].A.V.[am]}$$$$V2.0)	12	55
CC(C)C[C@H](NC(=O)[C@@H](NC(=O)[C@H](Cc1ccccc1)NC(=O)/C=C/C(=O)NCC(=O)NCC(=O)N[C@@H](Cc1ccccc1)C(=O)O)C1CCCCC1)C(=O)N[C@H](C(N)=O)C(C)C (HELM PEPTIDE1{[O=C(/C=C/C(=O)[*:2])NCC(=O)NCC(=O)N[C@@H](Cc1ccccc1)C(=O)O].F.[O=C([C@@H](N[*:1])C1CCCCC1)[*:2]].L.V.[am]}$$$$V2.0)	57	40
CC(C)C[C@H](NC(=O)[C@@H](NC(=O)[C@H](CC(N)=O)NC(=O)/C=C/C(=O)N[C@@H](C)C(=O)NCC(=O)N[C@@H](Cc1ccccc1)C(=O)O)c1ccccc1)C(=O)N[C@H](C(N)=O)C(C)C (HELM PEPTIDE1{[C[C@H](NC(=O)/C=C/C(=O)[*:2])C(=O)NCC(=O)N[C@@H](Cc1ccccc1)C(=O)O].N.[Phg].L.V.[am]}$$$$V2.0)	55	55
CC[C@H](C)[C@H](NC(=O)[C@H](Cc1ccccc1)NC(=O)/C=C/C(=O)N[C@@H](C)C(=O)NCC(=O)N[C@@H](Cc1ccccc1)C(=O)O)C(=O)N[C@@H](CC(C)C)C(=O)N[C@H](C(N)=O)C(C)C (HELM PEPTIDE1{[C[C@H](NC(=O)/C=C/C(=O)[*:2])C(=O)NCC(=O)N[C@@H](Cc1ccccc1)C(=O)O].F.I.L.V.[am]}$$$$V2.0)	61	51
CC[C@H](C)[C@H](NC(=O)[C@H](C)NC(=O)/C=C/C(=O)NCC(=O)NCC(=O)N[C@@H](Cc1ccccc1)C(=O)O)C(=O)N[C@@H](C)C(=O)N[C@H](C(N)=O)C(C)C (HELM PEPTIDE1{[O=C(/C=C/C(=O)[*:2])NCC(=O)NCC(=O)N[C@@H](Cc1ccccc1)C(=O)O].A.I.A.V.[am]}$$$$V2.0)	31	54
CC(C)C[C@H](NC(=O)[C@@H](NC(=O)[C@H](CCC(N)=O)NC(=O)/C=C/C(=O)N[C@@H](C)C(=O)NCC(=O)N[C@@H](Cc1ccccc1)C(=O)O)C1CCCCC1)C(=O)N[C@H](C(N)=O)C(C)C (HELM PEPTIDE1{[C[C@H](NC(=O)/C=C/C(=O)[*:2])C(=O)NCC(=O)N[C@@H](Cc1ccccc1)C(=O)O].Q.[O=C([C@@H](N[*:1])C1CCCCC1)[*:2]].L.V.[am]}$$$$V2.0)	52	47
CC(C)C[C@H](NC(=O)[C@H](Cc1ccccc1)NC(=O)[C@H](Cc1ccccc1)NC(=O)/C=C/C(=O)NCC(=O)NCC(=O)N[C@@H](Cc1ccccc1)C(=O)O)C(=O)N[C@H](C(N)=O)C(C)C (HELM PEPTIDE1{[O=C(/C=C/C(=O)[*:2])NCC(=O)NCC(=O)N[C@@H](Cc1ccccc1)C(=O)O].F.F.L.V.[am]}$$$$V2.0)	52	41
CC(=O)NC[C@H](NC(=O)/C=C/C(=O)NCC(=O)NCC(=O)N[C@@H](Cc1ccccc1)C(=O)O)C(=O)N[C@@H](Cc1ccccc1)C(=O)N[C@H](C(=O)N[C@H](C(N)=O)C(C)C)C(C)C (HELM PEPTIDE1{[O=C(/C=C/C(=O)[*:2])NCC(=O)NCC(=O)N[C@@H](Cc1ccccc1)C(=O)O].[O=C([C@H](CN[*:3])N[*:1])[*:2]].F.V.V.[am]}|PEPTIDE2{[ac]}$PEPTIDE1,PEPTIDE2,2:R3-1:R2$$$V2.0)	61	46
